Reference: ChEMBL document CHEMBL3992564, “Design and synthesis of novel, potent and selective hypoxanthine analogs as adenosine A1 receptor antagonists and their biological evaluation” (Bioorg Med Chem, 2017)
Activity calls are given as the source filed them. No cut-off for these calls is given here.

Experiments:
[1] = biological target: T1, Adenosine receptor A2a (Homo sapiens, UniProt P29274); test: Displacement of [3H]ZM241385 from human adenosine A2A receptor expressed in HEK293 cell membranes at 1 uM after 90 mins relative to control
Method in brief: (§1)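 Membranes from HEK-293 cells stably transfected with human receptor, pre-treated with adenosine deaminase. Radioligands: 1 nM [3H]DPCPX (A1), 1 nM [3H]ZM241385 (A2A), 1.6 nM [3H]MRS-1754 (A2B), 2 nM [3H]HEMADO (A3). Buffers: Tris pH 7.4 (A1, A2A, A3) or pH 6.5 (A2B), with ADA. Incubated 90 min at room temperature, then filtered. Nonspecific binding defined with 100 µM NECA. Ki from 8 concentrations run in triplicate.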

[2] = biological target: T2, Adenosine receptor A3 (Homo sapiens) (UniProt P0DMS8); test: Displacement of [3H]HEMADO from human adenosine A3 receptor expressed in HEK293 cell membranes at 1 uM after 90 mins relative to control; method in brief: as §1
T2 sequence (whole entry): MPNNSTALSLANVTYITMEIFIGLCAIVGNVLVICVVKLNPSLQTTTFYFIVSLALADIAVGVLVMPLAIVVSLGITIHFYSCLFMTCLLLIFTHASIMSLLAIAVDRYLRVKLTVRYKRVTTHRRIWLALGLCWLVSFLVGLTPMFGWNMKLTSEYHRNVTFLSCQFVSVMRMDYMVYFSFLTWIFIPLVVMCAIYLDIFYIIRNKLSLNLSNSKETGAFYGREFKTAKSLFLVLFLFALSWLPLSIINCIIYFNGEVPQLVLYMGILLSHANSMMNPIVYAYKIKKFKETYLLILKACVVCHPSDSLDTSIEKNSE

[3] = biological target: T1, Adenosine receptor A2a; test: Displacement of [3H]ZM241385 from human adenosine A2A receptor expressed in HEK293 cell membranes after 90 mins; method in brief: as §1
[4] = biological target: CYP2C9 (Homo sapiens, UniProt P11712); test: Inhibition of CYP2C9 (unknown origin) at 5 uM relative to control; assay type: ADME
[5] = biological target: CYP2C19 (Homo sapiens, UniProt P33261); test: Inhibition of CYP2C19 (unknown origin) at 5 uM relative to control; assay type: ADME
[6] = Protein binding in rat plasma at 5 uM; assay type: ADME, cell-free; conditions: read-out: PPB (converted)
[7] = Drug metabolism assessed as hydroxylation at N-1 propyl by metabolic soft spot analysis; assay type: physicochemical
[8] = biological target: T3, Adenosine receptor A2b (Homo sapiens, UniProt P29275); test: Displacement of [3H]MRS-1754 from human adenosine A2B receptor expressed in HEK293 cell membranes after 90 mins; method in brief: as §1
T3 sequence (P29275 whole entry): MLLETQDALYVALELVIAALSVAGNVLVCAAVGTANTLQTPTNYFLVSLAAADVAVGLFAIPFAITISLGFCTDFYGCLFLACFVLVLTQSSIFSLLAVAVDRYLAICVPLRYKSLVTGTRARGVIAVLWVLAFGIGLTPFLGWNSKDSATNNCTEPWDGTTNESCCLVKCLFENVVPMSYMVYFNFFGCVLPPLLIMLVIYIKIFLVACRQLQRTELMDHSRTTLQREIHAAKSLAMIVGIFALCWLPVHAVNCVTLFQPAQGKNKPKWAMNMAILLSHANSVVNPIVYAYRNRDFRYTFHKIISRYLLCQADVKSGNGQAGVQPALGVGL

[9] = biological target: T4, hERG (KCNH2) (Homo sapiens, UniProt Q12809); test: Inhibition of human ERG at 5 uM relative to control
[10] = biological target: T4, hERG (KCNH2); test: Inhibition of human ERG at 25 uM relative to control
[11] = Protein binding in mouse plasma at 5 uM; assay type: ADME, cell-free; conditions: read-out: PPB (converted)
[12] = Cmax in Wistar rat at 5 mg/kg, po via gavage by LC-Ms/MS analysis; assay type: ADME, organism-based; design: dose 5 mg/kg, route oral; conditions: in vivo
Method in brief: (§2)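 Male Wistar rats (230 ± 15 g), fasted overnight with water available. IV dose of 3 mg/kg given by tail vein as a solution (0.6 mg/mL, 5 mL/kg). PO dose of 5 mg/kg given by gavage as a suspension. Blood was collected into K2EDTA at 0.008 (IV only) to 24 h and plasma was spun off. Samples were precipitated with acetonitrile and run on LC/MS/MS. Parameters came from non-compartmental analysis of individual animals, mean of n = 4.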

[13] = Tmax in Wistar rat at 5 mg/kg, po via gavage by LC-Ms/MS analysis; assay type: ADME, organism-based; conditions: in vivo
Method in brief: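 Male Wistar rats (230 ± 15 g), fasted overnight with water available. IV dosing at 3 mg/kg by tail vein as solution (0.6 mg/mL, 5 mL/kg). PO dosing at 5 mg/kg by oral gavage. Serial blood sampling into K2EDTA from 0.008 (IV only) to 24 h. Plasma precipitated with acetonitrile containing internal standard and analysed by LC/MS/MS. Non-compartmental parameters calculated per animal; values are means of n = 4.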

[14] = AUC(0 to t) in Wistar rat at 5 mg/kg, po via gavage by LC-Ms/MS analysis; assay type: ADME, organism-based; conditions: in vivo; method in brief: as §2
[15] = Plasma concentration in Wistar rat at 5 mg/kg, po via gavage measured at 1 hr post dose by LC-Ms/MS analysis; assay type: ADME, organism-based
Method in brief: (§3)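 Male Wistar rats, fasted overnight and for 2 h after dosing, given an oral solution at 5 mg/kg (0.5 mg/mL). Vehicle: NMP 10% with Labrasol 30% or PEG-400 20%, in citrate buffer […]. Blood and brain were taken at discrete time points, n = 2 per time point. Brain was homogenized 1:2 in PBS. Samples were precipitated with acetonitrile and run on LC-MS/MS; LLOQ 10 ng/mL.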

[16] = Plasma concentration in Wistar rat at 5 mg/kg, po via gavage measured at 2 hrs post dose by LC-Ms/MS analysis; assay type: ADME, organism-based; method in brief: as §3
[17] = Plasma concentration in Wistar rat at 5 mg/kg, po via gavage measured at 4 hrs post dose by LC-Ms/MS analysis; assay type: ADME, organism-based; method in brief: as §3
[18] = Drug uptake in Wistar rat brain at 5 mg/kg, po via gavage measured at 1 hr post dose by LC-Ms/MS analysis; assay type: ADME, organism-based; conditions: read-out: Drug uptake; method in brief: as §3
[19] = Drug uptake in Wistar rat brain at 5 mg/kg, po via gavage measured at 2 hrs post dose by LC-Ms/MS analysis; assay type: ADME, organism-based; conditions: read-out: Drug uptake; method in brief: as §3
[20] = Drug uptake in Wistar rat brain at 5 mg/kg, po via gavage measured at 4 hrs post dose by LC-Ms/MS analysis; assay type: ADME, organism-based; conditions: read-out: Drug uptake; method in brief: as §3
[21] = tested on: Rattus norvegicus; test: Diuretic activity in Wistar rat at 10 to 30 mg/kg, po via gavage measured after 4 hrs; assay type: functional, organism-based
Method in brief: (§4)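 Male Wistar rats (250-300 g, n = 6) dosed orally at 5 mL/kg. Vehicles: DMAC 5%/NaOH/saline, or NMP 10%/PEG-400 20%/saline pH 12.0. Rats were then kept singly in metabolic cages without food or water for 4 h. Urine volume, Na+ and K+ were measured with a biochemistry analyser.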

[22] = tested on: Rattus norvegicus; test: Natriuretic activity in Wistar rat at 3 to 30 mg/kg, po via gavage measured after 4 hrs; assay type: functional, organism-based; method in brief: as §4
[23] = tested on: Rattus norvegicus; test: Effect on serum Na+ level in Wistar rat at 3 to 30 mg/kg, po via gavage; assay type: ADME, organism-based; conditions: in vivo
[24] = tested on: Rattus norvegicus; test: Effect on serum K+ level in Wistar rat at 3 to 30 mg/kg, po via gavage; assay type: ADME, organism-based; conditions: in vivo

T4 sequence (Q12809 whole entry): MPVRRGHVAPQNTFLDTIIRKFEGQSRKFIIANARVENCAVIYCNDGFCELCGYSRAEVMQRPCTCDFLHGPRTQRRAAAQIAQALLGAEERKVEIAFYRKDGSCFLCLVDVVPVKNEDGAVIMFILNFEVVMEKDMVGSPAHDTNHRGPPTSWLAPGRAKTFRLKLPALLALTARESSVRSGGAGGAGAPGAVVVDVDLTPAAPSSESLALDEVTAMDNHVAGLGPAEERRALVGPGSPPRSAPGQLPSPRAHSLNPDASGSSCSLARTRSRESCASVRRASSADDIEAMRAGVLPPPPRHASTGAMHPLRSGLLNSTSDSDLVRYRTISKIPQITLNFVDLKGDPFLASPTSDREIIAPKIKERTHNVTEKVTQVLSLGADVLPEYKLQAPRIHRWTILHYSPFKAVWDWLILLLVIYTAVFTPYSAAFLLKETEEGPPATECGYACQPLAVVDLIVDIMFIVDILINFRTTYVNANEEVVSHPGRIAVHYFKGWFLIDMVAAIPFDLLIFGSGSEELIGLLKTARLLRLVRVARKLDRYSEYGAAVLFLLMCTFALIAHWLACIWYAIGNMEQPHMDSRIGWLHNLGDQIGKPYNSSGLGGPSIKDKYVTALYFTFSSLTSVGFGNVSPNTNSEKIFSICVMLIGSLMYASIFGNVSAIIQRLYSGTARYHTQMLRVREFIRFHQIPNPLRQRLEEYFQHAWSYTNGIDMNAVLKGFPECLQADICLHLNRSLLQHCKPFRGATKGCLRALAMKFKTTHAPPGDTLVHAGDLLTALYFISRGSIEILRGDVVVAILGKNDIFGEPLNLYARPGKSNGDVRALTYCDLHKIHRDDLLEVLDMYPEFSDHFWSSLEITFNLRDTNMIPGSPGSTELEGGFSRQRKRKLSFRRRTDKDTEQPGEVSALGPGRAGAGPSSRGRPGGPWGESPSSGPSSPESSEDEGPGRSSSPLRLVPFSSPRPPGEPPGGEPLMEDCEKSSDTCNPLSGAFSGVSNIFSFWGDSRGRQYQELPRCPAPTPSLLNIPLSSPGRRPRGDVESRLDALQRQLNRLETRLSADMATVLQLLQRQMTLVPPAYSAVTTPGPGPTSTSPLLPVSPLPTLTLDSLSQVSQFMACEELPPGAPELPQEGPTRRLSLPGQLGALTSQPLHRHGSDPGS
T1 sequence (P29274 whole entry): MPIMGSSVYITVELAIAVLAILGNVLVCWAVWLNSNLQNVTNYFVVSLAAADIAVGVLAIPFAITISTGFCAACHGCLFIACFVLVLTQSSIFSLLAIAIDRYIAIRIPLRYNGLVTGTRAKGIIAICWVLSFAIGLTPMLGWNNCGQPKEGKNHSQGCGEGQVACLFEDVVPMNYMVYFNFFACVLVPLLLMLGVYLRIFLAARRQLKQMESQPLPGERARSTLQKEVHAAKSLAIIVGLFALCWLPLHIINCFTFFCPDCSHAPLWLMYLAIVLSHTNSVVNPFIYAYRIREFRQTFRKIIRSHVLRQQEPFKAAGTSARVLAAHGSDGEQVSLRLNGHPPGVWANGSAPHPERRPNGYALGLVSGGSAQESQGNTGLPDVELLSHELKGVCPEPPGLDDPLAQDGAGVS
CYP2C19, sequence (P33261 whole entry): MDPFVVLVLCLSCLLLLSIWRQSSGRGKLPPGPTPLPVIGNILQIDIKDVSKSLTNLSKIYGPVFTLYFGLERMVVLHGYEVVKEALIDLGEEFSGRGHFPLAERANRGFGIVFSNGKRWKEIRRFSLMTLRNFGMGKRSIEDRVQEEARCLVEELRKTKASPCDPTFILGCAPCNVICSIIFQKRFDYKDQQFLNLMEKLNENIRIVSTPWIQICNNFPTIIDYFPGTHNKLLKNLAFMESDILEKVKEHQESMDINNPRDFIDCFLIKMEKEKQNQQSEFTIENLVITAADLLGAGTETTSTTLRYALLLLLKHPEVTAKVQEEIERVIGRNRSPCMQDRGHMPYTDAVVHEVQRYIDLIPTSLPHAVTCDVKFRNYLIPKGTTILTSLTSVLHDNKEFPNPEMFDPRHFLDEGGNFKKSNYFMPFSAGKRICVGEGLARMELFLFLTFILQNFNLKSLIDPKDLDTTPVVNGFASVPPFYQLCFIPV
CYP2C9, sequence (P11712 whole entry): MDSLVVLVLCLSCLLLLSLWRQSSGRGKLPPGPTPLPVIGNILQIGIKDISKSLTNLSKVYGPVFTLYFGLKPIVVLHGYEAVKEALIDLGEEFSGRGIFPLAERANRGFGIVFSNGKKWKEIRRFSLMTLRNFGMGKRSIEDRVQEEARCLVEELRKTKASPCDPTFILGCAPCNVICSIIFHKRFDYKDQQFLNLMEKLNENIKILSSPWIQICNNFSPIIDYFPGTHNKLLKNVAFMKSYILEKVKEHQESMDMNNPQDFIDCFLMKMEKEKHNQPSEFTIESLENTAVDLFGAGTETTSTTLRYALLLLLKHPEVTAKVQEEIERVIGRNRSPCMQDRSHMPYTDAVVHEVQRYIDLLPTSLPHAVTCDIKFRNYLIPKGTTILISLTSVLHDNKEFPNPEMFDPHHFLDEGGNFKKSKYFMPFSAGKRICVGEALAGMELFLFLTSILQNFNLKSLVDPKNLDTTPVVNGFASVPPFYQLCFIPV

SMILES | inhibition [1] | Ki [3] [µM] | inhibition at 5 µM [4] [%] | inhibition at 5 µM [5] [%] | fraction unbound at 5 µM [6] | Ki [8] [µM] | inhibition at 5 µM [9] [%] | inhibition at 25 µM [10] [%] | fraction unbound at 5 µM [11] | Cmax [12] [nM] | Tmax [13] [min] | AUC(0-t) [14] [µM·h] | concentration at 1 h [15] [nM] | concentration at 2 h [16] [nM] | concentration at 4 h [17] [nM] | concentration at 1 h [18] | concentration at 2 h [19] | concentration at 4 h [20] | other results
CCCn1c(Oc2cccnc2C)nc2nc(C3CCCC3)[nH]c2c1=O | 33% | 2 | 4 | 10 | 0.23 | – | – | – | – | – | – | – | – | – | – | – | – | – | inhibition [2]: 35%; Drug metabolism [7]: Metabolite_Detected
CCCn1c(Oc2ccc(F)c(F)c2)nc2nc(C3CCCC3)[nH]c2c1=O | inactive | > 10 | – | 0 | 0.01 | > 10 | 2 | 4 | 0.01 | 9710 | 97.8 | 3.19 | 1640 | 940 | 1810 | 90 nM | 50 nM | 80 nM | IC50 [8]: > 10 µM; Activity [21]: Active; Activity [22]: Active; Activity [23]: Non-Toxic; Activity [24]: Non-Toxic
CCCn1c(-c2cccc(OC)c2)nc2nc(C3CCCC3)[nH]c2c1=O | – | ≥ 10 | 7 | – | 0.05 | 1.1 | 9 | 72 | 0.05 | 1740 | 18 | 1.6 | 670 | 540 | 40 | 10 ng/g | 10 ng/g | 10 ng/g | –
